EBI2 antag: antagonists of human EBI2 receptor; P32249; EBI2 beta-arrestin recruitment, luminescence, 7a,25-OHC stimulated; inhibition, % at 5 µM; 0.81% of 360,000 active; AID 651636; in the data active means inhibition above about 38%;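 further: enzyme fragment complementation signal reports receptor beta-arrestin coupling in cells; 0% = agonist plus DMSO wells and 100% = wells without agonist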
CXCR6 inh: blocks human CXCR6 beta-arrestin recruitment; O00574; CHO-K1 PathHunter CXCR6 beta-arrestin, luminescence; inhibition, % at 20 µM; 0.36% of 360,000 active; AID 602244; in the data active means inhibition above about 34%, passing the limit was not always enough;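 further: antagonist mode with CXCL16 agonist at 10 nM final; 0% = 10 nM CXCL16 with DMSO and 100% = unstimulated wells without agonist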
Target sequence (O00574 whole entry, looked up): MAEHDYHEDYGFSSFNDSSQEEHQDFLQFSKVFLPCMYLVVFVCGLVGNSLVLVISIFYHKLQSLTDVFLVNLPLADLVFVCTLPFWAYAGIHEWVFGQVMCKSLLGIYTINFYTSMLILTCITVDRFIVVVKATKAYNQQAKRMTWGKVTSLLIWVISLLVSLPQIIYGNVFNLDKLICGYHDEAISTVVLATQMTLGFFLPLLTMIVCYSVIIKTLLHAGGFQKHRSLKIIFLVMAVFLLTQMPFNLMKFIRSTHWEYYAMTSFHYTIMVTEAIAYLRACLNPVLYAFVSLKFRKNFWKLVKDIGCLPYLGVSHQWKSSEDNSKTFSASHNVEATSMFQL
APJ antagonist: antagonists of human APJ apelin receptor; CHO-K1 APJ beta-arrestin complementation, luminescence; AID 2521; P35414; 0.32% of 330,000 active; inhibition, % at 20 µM;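 active means inhibition above about 40% at 20 µM, limit read from the data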;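 further: cells challenged with 10 nM apelin-13 agonist together with compound; plate controls were apelin-13 plus DMSO wells for no effect and DMSO wells lacking apelin-13 for full effect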
Target sequence (P35414 whole entry, looked up): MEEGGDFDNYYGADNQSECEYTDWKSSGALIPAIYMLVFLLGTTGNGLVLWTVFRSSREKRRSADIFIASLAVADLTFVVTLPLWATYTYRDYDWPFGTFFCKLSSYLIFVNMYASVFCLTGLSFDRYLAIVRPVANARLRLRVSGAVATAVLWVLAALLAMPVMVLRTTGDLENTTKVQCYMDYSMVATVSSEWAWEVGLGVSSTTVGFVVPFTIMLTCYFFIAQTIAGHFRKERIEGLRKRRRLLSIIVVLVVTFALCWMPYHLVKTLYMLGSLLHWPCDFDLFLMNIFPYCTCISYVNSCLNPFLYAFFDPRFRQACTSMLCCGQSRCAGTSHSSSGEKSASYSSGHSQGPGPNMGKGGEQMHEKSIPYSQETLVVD
CCR6 antag: CCR6 (human) receptor antagonism. P51684. CHO-K1 CCR6 PathHunter beta-arrestin, luminescence, CCL20-stimulated. inhibition, % at 20 µM. 0.49% of 340,000 active;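 active means compounds whose inhibition of the agonist-driven luminescence signal at 20 µM reaches about 50%, limit read from the data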;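 further: cells stimulated with CCL20 at 14 nM final; plate controls were DMSO with CCL20 for no effect and DMSO without agonist for full effect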
APJ ag: agonists of human APJ apelin receptor. CHO-K1 APJ PathHunter beta-arrestin, luminescence; 0% DMSO wells, 100% apelin. activation, % at 20 µM. 0.11% of 330,000 active. P35414;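 active means activation more than six SD over the plate average, tested at 20 µM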;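 further: 0% = DMSO alone and 100% = apelin-13 at 10 nM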
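Test system – PathHunter CHO-K1 APJ (AGTRL-1) beta-arrestin reporter cells · Input – 1000 cells/well · Compound – single test compound dose, 20 µM final, 1% DMSO · Times – compound stimulation 90 min at 25 °C, detection 60 min · Technique – beta-gal luminescence · Read-out basis – APJ–arrestin association signal · Control set – negative DMSO alone, positive Apelin-13 at 10 nM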
EBI2 antag conf: EBI2 (human) antagonism, single concentration confirmation; shares compounds with EBI2 antag; EBI2 beta-arrestin luminescence, 7a,25-OHC antagonism; inhibition, % at 5 µM; 29% of 2,400 active;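 active means inhibition of at least 50%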
EBI2 ag: activates EBI2, counter-screen for EBI2 antagonists; shares compounds with EBI2 antag; EBI2-expressing cells, agonist mode, luminescence, 60 min; 0% vehicle, 100% 7α,25-dihydroxycholesterol control; activation, % at 5 µM; 2,400 tested, under 10 active;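 active means activation of at least 50%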
bGal cs: beta-galactosidase inhibition counter-screen | shares compounds with EBI2 antag | purified beta-galactosidase, luminescent Galacton Star, 15 min | inhibition, % at 5 µM | 1% of 2,400 active;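 active means replicate-average signal at least 3 plate SD below neutral wells, shown as high inhibition, flagging enzyme-inhibiting false positives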;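 further: 0% = DMSO wells with enzyme and 100% = wells lacking enzyme; higher means stronger loss of beta-gal luminescence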
* hit, by the source's call; . = no result given; ! = repeats disagree. The list is not random: actives were taken first. Their share in the collection is about 1.5%.

SMILES	EBI2 antag	CXCR6 inh	APJ antagonist	CCR6 antag	APJ ag	EBI2 antag conf	EBI2 ag	bGal cs
CCOC(=O)C1=CCN(S(=O)(=O)c2ccccc2Cl)C1c1cccc(Br)c1 (stereo unspecified)	56.1*	3.2	.	.	.	20.4	-0.2	4.8
COc1ccc(N2CCN(c3nc(-c4cccs4)nc4ccccc34)CC2)cc1	63.2*	-5.4	5.0	12.1	-2.2	41.6	0.9	8.8
FC(F)Oc1ccc(NC(=S)Nc2ccc3cn[nH]c3c2)cc1	53.2*	2.6	-24.2	-2.6	0.2	47.4	0.2	-14.4
Cc1cc(C)c(S(=O)(=O)N2CCN(C(=O)c3cc4ccccc4o3)CC2)c(C)c1	90.1*	1.7	9.8	2.8	-1.1	83.5*	2.7	6.8
CSc1ccc(CN(C)C(=O)c2cc(=O)c3ccccc3o2)cc1	77.8*	-1.6	13.9	19.0	-3.3	59.7*	-1.5	-14.3
Cc1ccc(OCC(=O)N2CCN(c3nnc(-c4ccccc4)c4ccccc34)CC2)cc1	90.2*	10.8	2.9	27.2	-5.4	85.7*	0.3	8.7
COc1ccc(/C=N/c2oc(-c3ccccc3)cc2C#N)cc1OC	-15.9	-1.1	1.2	-2.8	-7.1	.	.	.
Cc1oc(-c2cccs2)nc1CNC[C@H]1O[C@@H](n2cnc3c(N)ncnc32)[C@H](O)[C@@H]1O	-12.1	-2.3	-1.5	-17.1	-2.5	.	.	.
Cn1c(=O)c2c(nc(N/N=C/c3ccc(OC(=O)c4ccco4)cc3)n2Cc2ccccc2Cl)n(C)c1=O	54.2*	-9.7	-11.9	-2.8	1.4	33.7	0.5	10.9
CC(=O)c1ccc(Nc2ccc([N+](=O)[O-])c3nonc23)cc1	7.5	31.6	36.3	40.1	-4.7	.	.	.
COc1ccc(-c2nc(C)ncc2-c2ccc(Cl)cc2)c(O)c1	54.0*	6.1	16.2	12.5	-3.3	25.8	-1.2	-5.7
Cc1ccccc1/C=N/n1c(-c2cc(-c3ccccc3)n[nH]2)n[nH]c1=S	24.0	5.6	16.8	18.1	2.9	.	.	.
Cc1[nH]c2ccc(C(=O)N3CCN(Cc4ccccc4)CC3)cc2c1C	64.8*	-8.0	-13.4	5.5	-0.6	40.3	3.0	5.6
O=C(CN1C(=O)C2C3C=CC(C3)C2C1=O)OCC(=O)c1ccc([N+](=O)[O-])cc1 (stereo unspecified)	-16.7	-9.3	-19.9	1.4	-0.4	.	.	.
Cc1ccc(S(=O)(=O)N2CCN(C(=O)c3cc4c(s3)CCCC4)CC2)c(C)c1	67.7*	5.5	11.2	19.8	-2.9	34.1	-0.8	-10.9
COc1ccc(CNC(=O)CCc2c(C)nc3cc(-c4ccccc4OC)nn3c2C)cc1	10.3	0.6	11.7	-0.6	-3.6	.	.	.
CC(C)(C)c1ccc(/C=N/Nc2nncn2N)cc1	-3.8	-0.4	0.7	-12.3	-1.0	.	.	.
Cc1cccnc1NCc1ccc(O)c2ncccc12	55.9*	6.8	5.6	8.7	-5.2	22.2	0.5	7.2
CCOC(=O)C1CCN(C(=O)c2cc3c(ccc4ccccc43)o2)CC1	77.7*	-5.4	12.5	34.5	-5.1	64.0*	-1.3	-11.2
CSc1cc(-c2ccc(Cl)cc2)c(C(=O)NC(C)C)s1	46.7*	9.2	-3.3	7.3	2.0	34.0	1.4	-0.8
O=C(c1cc2ccccc2o1)N1CCN(CCOc2ccccc2)CC1	56.4*	-4.3	-36.7	9.8	-3.8	38.1	-1.2	-13.2
CCOc1ccc(NC(=O)CN2CCN(C3c4ccccc4-c4ccccc43)CC2)cc1	67.5*	-7.4	2.5	4.4	-4.0	49.1	0.4	2.7
COCCNc1nc(NCc2cc(-c3ccc(OC)cc3)no2)c2sccc2n1	-5.1	11.8	.	.	.	.	.	.
COc1cc2ccccc2cc1C(=O)Nc1ccc(Cc2ccncc2)cc1	47.9*	-12.0	-2.5	23.9	1.7	38.7	1.5	1.1
CC(=C/c1ccco1)/C=N/NC(=O)CSc1nnc(SCc2ccc(C)cc2)s1	59.3*	7.6	-32.6	-15.1	0.5	20.4	-0.6	-8.9
SMILES	EBI2 antag	CXCR6 inh	APJ antagonist	CCR6 antag	APJ ag	EBI2 antag conf	EBI2 ag	bGal cs
CCCCC(=O)NC(c1cccc([N+](=O)[O-])c1)c1c(OC(C)=O)ccc2ccccc12 (stereo unspecified)	39.0*	21.2	3.9	24.2	-7.3	10.1	0.0	12.4
CCN(CC)C(=O)c1cccc(-c2csc(C(C)(NC(C)=O)c3ccc(OC)cc3)n2)c1 (stereo unspecified)	-4.3	0.3	.	.	.	.	.	.
Cc1cc(C)c(Cn2cnc(-c3ccc([N+](=O)[O-])cc3)c2)c(C)c1	42.1	-4.5	12.7	8.9	-5.6	.	.	.
Cn1cccc1Cc1nnc(SCC(=O)Nc2ccc(F)cc2)n1CCc1ccccc1	50.5*	0.1	-0.4	1.8	0.2	34.0	0.6	1.6
N#Cc1c(NC(=O)c2ccccc2Cl)n(Cc2ccccc2)c2nc3ccccc3nc12	10.5	-0.9	.	4.5	.	.	.	.
Cc1cc(C)c(S(=O)(=O)N2CCOC2CNC(=O)C(=O)NCc2cccnc2)c(C)c1 (stereo unspecified)	0.4	-1.1	-6.6	-3.3	1.1	.	.	.
COC(=O)C[C@H]1C=C[C@@H](NC(=O)C2CC2)[C@@H](CO)O1	-7.1	.	.	.	.	.	.	.
Cc1cc2c(c(C)c1Br)C(c1ccc3c(c1)OCO3)CC(=O)O2 (stereo unspecified)	-1.8	2.0	.	4.4	.	.	.	.
CC(C)(C)c1ccc(C(=O)Nc2ccc(O)c3c(=O)cc(-c4cccc(Cl)c4)oc23)cc1	-2.7	10.9	5.7	12.4	-0.8	.	.	.
O=C(CNC(=O)c1ccccc1F)N/N=C/c1ccc2c(c1)OCO2	-12.8	0.3	-2.8	7.2	-1.5	.	.	.
COC(=O)c1sc(-c2ccccc2)cc1NC(=O)C1CC1	8.6	0.9	0.1	6.2	-3.0	.	.	.
O=C(COc1ccccc1)NNc1nc2c(F)cc(F)cc2s1	2.7	-7.2	-14.6	4.2	-0.9	.	.	.
O=C(COc1cccnc1[N+](=O)[O-])Nc1ccccc1Sc1ccccc1	47.6*	4.9	4.0	5.0	-1.6	32.4	0.4	6.5
CC(C)(C)c1cc(CCC(=O)NNC(=O)c2ccco2)cc(C(C)(C)C)c1O	7.0	-5.8	-3.0	0.8	2.7	.	.	.
O=C(COC(=O)c1cnccn1)c1ccc2ccccc2c1	-4.5	10.5	30.3	30.7	-1.7	.	.	.
CCCNC(=O)C1(C)CCN(Cc2ccc(-c3ccccc3)o2)C1 (stereo unspecified)	6.5	-7.0	.	.	.	.	.	.
CC(C)C[C@@H](CN1CCC[C@@H]1CN1C(=S)NC[C@@H]1Cc1ccc(O)cc1)N1C[C@H](Cc2ccc(O)cc2)N(CC2CCCCCC2)C1=S	84.7*	-5.8	.	.	.	46.6	-0.3	-14.6

Assay outcomes as filed in PubChem.
